Experimental findings from PMC6407133 (Journal of the American Chemical Society, 2018) are described below.

Read-outs that look alike come from different tables or passages of the source.

Test [1] relates to P. falciparum W2. The test can be described thus: P. falciparum replication assay. The class given is cell-based, Plasmodium falciparum. The conditions noted are these: read-out: 72 h EC50 Pf; 72 h treatment, no washout; P. falciparum W2 ring stage.
For test [2], the system named is non-confluent human foreskin fibroblast (HFF) cells. The test can be described thus: Cell viability assay in mammalian cells. It is filed as cell-based. The conditions noted are these: non-confluent HFFs. In short, it runs like this:
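Nontransformed primary human foreskin fibroblasts, Mycoplasma-tested, seeded nonconfluent at 2500 cells/well less than 24 h before dosing. Test compound dose–response dilutions in media applied for 1 h (then washed out) or 72 h. Viability read by CellTiter-Blue. EC50 values are the mean of n = 9 cultures from three independent experiments run in triplicate.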

The test system of test [3] is P. berghei. The test can be described thus: Plasmodium berghei mouse model of infection. The class given is in vivo. The conditions noted are these: CD1 mice, 50 mg/kg once daily for 4 days, intravenous.

In general, EC50 refers to the concentration giving half of the maximal effect. For the compound `CC(C)C[C@@H](/C=C/S(C)(=O)=O)NC(=O)[C@H](CC(C)C)NC(=O)[C@H](Cc1c[nH]c2ccccc12)NC(=O)CN1CCOCC1` [WLL-vs], the EC50 in test [1] turned out to be 0.015 ± 0.005 µM; in test [2] (read-out: 1 h EC50 HFF, 1 h treatment), 65.5 ± 15.2 µM; in test [2] (read-out: 72 h EC50 HFF, 72 h treatment), 1.52 ± 0.41 µM. In test [3], the “reduction of parasites on day 4” value is listed as 98%.
